Experimental findings from ChEMBL document CHEMBL3091351, “The 3,7-diazabicyclo[3.3.1]nonane scaffold for subtype selective nicotinic acetylcholine receptor (nAChR) ligands. Part 1: the influence of different hydrogen bond acceptor systems on alkyl and (hetero)aryl substituents” (Bioorg Med Chem, 2013) are described below.

Assay [1] deals with Neuronal acetylcholine receptor; alpha4/beta2 (Rattus norvegicus, UniProt P09483+P12390). Nature of the assay: Displacement of [3H]-epibatidine from rat forebrain alpha4beta2 nAChR. The procedure, abridged:
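Rat forebrain P2 membranes (60 µg protein) in HSS buffer with 0.5 nM (±)-[3H]epibatidine and 6–9 test concentrations. Incubated 90 min at 22 °C; non-specific binding defined with 300 µM (−)-nicotine. Filtered through PEI-presoaked glass fibre filters and counted by liquid scintillation. Run in duplicate to quadruplicate, with 2–10 independent experiments.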
(In general: Displacement assays read how much labelled ligand stays bound in the presence of the test substance.)

In assay [2] the target is Neuronal acetylcholine receptor subunit alpha-7 (Rattus norvegicus, UniProt Q05941). Briefly: Displacement of [3H]methyllycaconitine from rat forebrain alpha7 nAChR. Put shortly: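 Competition binding on rat forebrain P2 membranes (60–70 µg protein) with [3H]MLA across 6–9 test concentrations. Incubation 120 min at 22 °C; 1 µM MLA defined non-specific binding. Samples filtered on PEI-presoaked glass fibre, scintillation-counted; duplicate to quadruplicate, 2–10 independent experiments.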

Assay [3] can be described thus: Binding affinity to (alpha1)2beta1gammadelta nAChR in Torpedo californica electroplax by radioligand displacement assay. Set-up: species or system Tetronarce californica. Put shortly:
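Torpedo californica electroplax membranes (60–70 µg) incubated with (±)-[3H]epibatidine and 6–9 test concentrations in HSS buffer, 90 min at 22 °C. 300 µM (−)-nicotine defined non-specific binding. PEI-presoaked glass fibre filtration, scintillation counting; duplicate to quadruplicate, 2–10 independent experiments.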

A short description of assay [4]: Binding affinity to pig adrenal alpha3beta4 nAChR by radioligand displacement assay. Set-up: species or system Sus scrofa.

The term Ki denotes the equilibrium dissociation constant of an inhibitor or competing ligand from its target. Low values mean tighter binding, high ones weaker binding.

The structures appear in SMILES notation. Bounds are passed on as bounds.

Neuronal acetylcholine receptor subunit alpha-7, sequence (Q05941 whole entry): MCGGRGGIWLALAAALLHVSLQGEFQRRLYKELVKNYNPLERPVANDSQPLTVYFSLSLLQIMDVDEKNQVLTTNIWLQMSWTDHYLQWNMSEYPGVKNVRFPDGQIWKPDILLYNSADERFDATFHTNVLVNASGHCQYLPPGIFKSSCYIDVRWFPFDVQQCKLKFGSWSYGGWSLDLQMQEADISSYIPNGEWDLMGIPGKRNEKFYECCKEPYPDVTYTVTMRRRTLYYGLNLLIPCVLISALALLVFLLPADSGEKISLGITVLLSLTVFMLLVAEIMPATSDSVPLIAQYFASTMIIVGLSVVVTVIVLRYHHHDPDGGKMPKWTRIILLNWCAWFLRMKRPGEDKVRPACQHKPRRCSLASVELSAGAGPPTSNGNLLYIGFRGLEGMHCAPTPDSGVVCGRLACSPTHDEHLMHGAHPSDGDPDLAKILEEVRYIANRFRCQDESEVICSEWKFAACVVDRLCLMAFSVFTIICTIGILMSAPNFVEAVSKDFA
Neuronal acetylcholine receptor; alpha4/beta2, sequence (P09483 whole entry): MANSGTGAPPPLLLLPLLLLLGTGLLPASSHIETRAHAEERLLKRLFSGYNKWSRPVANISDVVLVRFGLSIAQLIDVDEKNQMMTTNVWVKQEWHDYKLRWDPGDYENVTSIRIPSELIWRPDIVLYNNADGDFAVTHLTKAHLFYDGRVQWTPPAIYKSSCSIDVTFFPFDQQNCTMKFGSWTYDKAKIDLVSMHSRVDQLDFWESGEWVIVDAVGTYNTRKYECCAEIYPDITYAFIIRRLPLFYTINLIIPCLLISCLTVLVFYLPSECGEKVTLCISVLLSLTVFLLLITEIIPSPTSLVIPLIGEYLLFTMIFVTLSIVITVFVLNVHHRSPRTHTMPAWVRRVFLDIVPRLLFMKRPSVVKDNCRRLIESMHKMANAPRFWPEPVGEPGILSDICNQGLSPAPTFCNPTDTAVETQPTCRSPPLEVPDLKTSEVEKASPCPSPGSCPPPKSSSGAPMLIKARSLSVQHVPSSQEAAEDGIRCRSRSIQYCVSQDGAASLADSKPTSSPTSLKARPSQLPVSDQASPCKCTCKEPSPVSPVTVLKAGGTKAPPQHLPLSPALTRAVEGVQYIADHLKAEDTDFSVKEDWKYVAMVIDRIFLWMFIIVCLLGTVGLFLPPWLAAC
Neuronal acetylcholine receptor; alpha4/beta2, sequence (P12390 whole entry): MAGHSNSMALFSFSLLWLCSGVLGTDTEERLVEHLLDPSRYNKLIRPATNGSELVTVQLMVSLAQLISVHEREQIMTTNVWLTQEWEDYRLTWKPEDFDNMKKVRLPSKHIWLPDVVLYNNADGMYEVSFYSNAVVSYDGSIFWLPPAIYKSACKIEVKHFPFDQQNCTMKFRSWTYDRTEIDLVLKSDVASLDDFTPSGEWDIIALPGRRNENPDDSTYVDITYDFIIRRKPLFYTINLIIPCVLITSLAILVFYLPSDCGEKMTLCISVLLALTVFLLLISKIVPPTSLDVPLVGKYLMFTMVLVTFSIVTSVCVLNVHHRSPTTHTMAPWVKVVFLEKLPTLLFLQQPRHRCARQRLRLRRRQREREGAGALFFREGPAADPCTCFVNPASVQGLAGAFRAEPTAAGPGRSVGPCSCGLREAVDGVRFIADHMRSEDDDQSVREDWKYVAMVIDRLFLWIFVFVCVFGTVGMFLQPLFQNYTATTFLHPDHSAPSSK

For `O=c1c(-c2cccnc2)ccc2n1C[C@@H]1CNC[C@H]2C1`, the values for the Ki in assay [1], in assay [2] and in assay [3] were 0.00091 µM, 1.1 µM and more than 5 µM, respectively.
In the case of `O=c1cccc2n1C[C@@H]1CNC[C@H]2C1` [CYTISINICLINE], the Ki came out at 0.019 µM in assay [4], 0.25 µM in assay [2] and 1.3 µM in assay [3].
